Activity calls are given as the source filed them. The calls are words filed in the database; no cut-off is given here.
Experiments:
[1] = Inhibition of VLA-4 (unknown origin) binding to VCAM-1 in human Jurkat TM cells after 30 mins by fibronectin mediated cell adhesion assay; type: cell-based
Method in brief: (§1)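 Calcein-labelled Jurkat TM cells (10^5/well) in Hepes 20 mM, NaCl 140 mM, CaCl2 1 mM, MgCl2 1 mM, 0.3% BSA with activating anti-α4 TS2/16. Cells were preincubated 30 min on wet ice with anti-α5 (5 µg/ml) and a compound dose–response, then bound 35 min at 37 °C, 5% CO2 to human plasma fibronectin-coated wells. Wells were washed 3× and read by fluorescence to give IC50.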

[2] = Oral bioavailability in Sprague-Dawley rat; type: ADME, organism-based; conditions: in vivo
[3] = Plasma concentration in po dosed Sprague-Dawley rat after 12 hrs; type: ADME, organism-based
[4] = AUC in po dosed Sprague-Dawley rat; type: ADME, organism-based; conditions: plasma
[5] = AUC in iv dosed Sprague-Dawley rat; type: ADME, organism-based; conditions: plasma
Mus musculus [6] = experiment: Inhibition of Eos influx in Black/6 mouse acute pulmonary cellular influx model at 1 mg/kg, po bid administered 1hr prior and 12 hrs post ova/alum challenge on day 28 and 29 relative to vehicle-treated control; type: functional
Method in brief: (§2)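 Female Black/6 mice were sensitized i.p. with ova/alum on day 1, boosted on day 14 and challenged with aerosolized ova and alum on days 28 and 29. Dosing was oral gavage (5 ml/kg) twice daily on days 28–29, 1 h before and 12 h after challenge. Reference anti-α4 antibody PS/2 was given iv at 10 mg/kg, 2 h before the first challenge. Bronchoalveolar lavage eosinophils were counted on day 30 (48 h after the first challenge) as % inhibition.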

Mus musculus [7] = experiment: Inhibition of Eos influx in Black/6 mouse acute pulmonary cellular influx model at 1 mg/kg, po bid administered 1hr prior and 12 hrs post ova/alum challenge on day 28 and 29 relative to alpha4 antibody PS/2; type: functional; method in brief: as §2
Integrin alpha-V/beta-1 = Integrin alpha-V/beta-1 (Homo sapiens, UniProt P05556+P06756); experiment: Inhibition of integrin alphaVbeta1 (unknown origin) binding to mouse OPN-HIS after 30 mins by fibronectin mediated cell adhesion assay; type: protein-complex assay
Rattus norvegicus [8] = experiment: Antirheumatic activity in Lewis rat collagen induced arthritis model assessed as ankle histology at 3 to 30 mg/kg, po bid for 21 days; type: functional, organism-based
Method in brief: (§3)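 Female Lewis rats developing type II collagen arthritis were dosed prophylactically by oral gavage, bid, at 3, 10 or 30 mg/kg for 21 days. A separate arm received methotrexate 0.05 mg/kg po qd, alone or combined. Read-outs were ankle caliper measurements as AUC, terminal hind paw weights, body weight and ankle/knee histology. Only animals with definite clinical and histopathologic disease were analysed.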

Rattus norvegicus [9] = experiment: Antiarthritic activity in Lewis rat collagen induced arthritis model assessed as final paw weight at 3 mg/kg, po bid for 21 days; type: functional, organism-based; set-up: dose 3 mg/kg; method in brief: as §3
Rattus norvegicus [10] = experiment: Antirheumatic activity in Lewis rat collagen induced arthritis model assessed as ankle histology at 0.05 mg/kg, po bid for 21 days; type: functional, organism-based; set-up: dose 0.05 mg/kg
Rattus norvegicus [11] = experiment: Antiarthritic activity in Lewis rat collagen induced arthritis model assessed as final paw weight at 10 to 30 mg/kg, po bid for 21 days; type: functional, organism-based; method in brief: as §3
Cavia porcellus = experiment: Antiinflammatory activity in guinea pig at 30 to 300 mg/kg, po bid for 12 days; type: functional, organism-based
Method in brief: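 Guinea pig EAE: animals were immunized, and only those with established disease (clinical score >0) were randomized at 16–18 days post-immunization. Oral dosing was bid for 12 days at 30 or 300 mg/kg. Natalizumab was given every other day as comparator. The read-out was clinical score over the treatment period.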

Rattus norvegicus [12] = experiment: Antiarthritic activity in Lewis rat collagen induced arthritis model assessed as inhibition of AUC for ankle swelling at 3 mg/kg, po bid for 21 days; type: functional; conditions: 504 h, read-out: INH; method in brief: as §3
Rattus norvegicus [13] = experiment: Antiarthritic activity in Lewis rat collagen induced arthritis model assessed as AUC for ankle swelling at 10 to 30 mg/kg, po bid for 21 days; type: functional, organism-based; method in brief: as §3
Rattus norvegicus [14] = experiment: Antiarthritic activity in Lewis rat collagen induced arthritis model assessed as bone resorbtion at 3 to 30 mg/kg, po bid for 21 days; type: functional, organism-based; method in brief: as §3
Rattus norvegicus [15] = experiment: Antiarthritic activity in Lewis rat collagen induced arthritis model assessed as cartilage destruction at 3 to 30 mg/kg, po bid for 21 days; type: functional, organism-based; method in brief: as §3
Rattus norvegicus [16] = experiment: Antiarthritic activity in Lewis rat collagen induced arthritis model at 3 to 30 mg/kg, po bid for 21 days; type: functional, organism-based; method in brief: as §3
Mus musculus [17] = experiment: Inhibition of Eos influx in Black/6 mouse acute pulmonary cellular influx model at 3 mg/kg, po bid administered 1hr prior and 12 hrs post ova/alum challenge on day 28 and 29 relative to vehicle-treated control; type: functional
Method in brief: (§4)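 Female Black/6 mice were sensitized i.p. with ova/alum on day 1, boosted on day 14, and challenged with aerosolized ova on days 28 and 29. Compound was given by oral gavage (5 ml/kg) twice daily on days 28–29, 1 h before and 12 h after challenge. BAL was collected on day 30, 48 h after the first challenge. Eosinophil influx was reported as % inhibition against vehicle or against PS/2 (anti-α4, 10 mg/kg iv, 2 h before first challenge).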

Mus musculus [18] = experiment: Inhibition of Eos influx in Black/6 mouse acute pulmonary cellular influx model at 3 mg/kg, po bid administered 1hr prior and 12 hrs post ova/alum challenge on day 28 and 29 relative to PS/2; type: functional; method in brief: as §4
[19] = Inhibition of VLA-4 in mouse serum binding to VCAM-1 in human Jurkat TM cells after 30 mins by fibronectin mediated cell adhesion assay; type: cell-based; conditions: 0.5 h
[20] = Inhibition of VLA-4 in rat serum binding to VCAM-1 in human Jurkat TM cells after 30 mins by fibronectin mediated cell adhesion assay; type: cell-based; conditions: 0.5 h
Method in brief: (§5)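 Cells were preincubated 30 min on wet ice with anti-α5 (5 µg/ml) and a compound dose–response, then allowed to bind 35 min at 37 °C, 5% CO2 to human plasma fibronectin-coated wells. Wells were washed 3× and read by fluorescence to give IC50.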

[21] = Inhibition of VLA-4 in human serum binding to VCAM-1 in human Jurkat TM cells after 30 mins by fibronectin mediated cell adhesion assay; type: cell-based; conditions: 0.5 h; method in brief: as §5
[22] = Inhibition of VLA-4 binding to VCAM-1 in human Jurkat TM cells after 30 mins by fibronectin mediated cell adhesion assay using BSA; type: cell-based; method in brief: as §1
[23] = target: Integrin alpha-L/beta-2 (LFA-1) (Homo sapiens, UniProt P05107+P20701); experiment: Inhibition of integrin alphaLbeta2 (unknown origin) binding to ICAM in human 8866 cells after 30 mins by ICAM mediated cell adhesion assay
Integrin alpha-5/beta-1 = Integrin alpha-5/beta-1 (Homo sapiens, UniProt P05556+P08648); experiment: Inhibition of integrin alpha5beta1 (unknown origin) binding to fibronectin in human THP1 cells after 30 mins by fibronectin mediated cell adhesion assay
Chain of Integrin alpha-5/beta-1 (P05556 21-798 limits assumed): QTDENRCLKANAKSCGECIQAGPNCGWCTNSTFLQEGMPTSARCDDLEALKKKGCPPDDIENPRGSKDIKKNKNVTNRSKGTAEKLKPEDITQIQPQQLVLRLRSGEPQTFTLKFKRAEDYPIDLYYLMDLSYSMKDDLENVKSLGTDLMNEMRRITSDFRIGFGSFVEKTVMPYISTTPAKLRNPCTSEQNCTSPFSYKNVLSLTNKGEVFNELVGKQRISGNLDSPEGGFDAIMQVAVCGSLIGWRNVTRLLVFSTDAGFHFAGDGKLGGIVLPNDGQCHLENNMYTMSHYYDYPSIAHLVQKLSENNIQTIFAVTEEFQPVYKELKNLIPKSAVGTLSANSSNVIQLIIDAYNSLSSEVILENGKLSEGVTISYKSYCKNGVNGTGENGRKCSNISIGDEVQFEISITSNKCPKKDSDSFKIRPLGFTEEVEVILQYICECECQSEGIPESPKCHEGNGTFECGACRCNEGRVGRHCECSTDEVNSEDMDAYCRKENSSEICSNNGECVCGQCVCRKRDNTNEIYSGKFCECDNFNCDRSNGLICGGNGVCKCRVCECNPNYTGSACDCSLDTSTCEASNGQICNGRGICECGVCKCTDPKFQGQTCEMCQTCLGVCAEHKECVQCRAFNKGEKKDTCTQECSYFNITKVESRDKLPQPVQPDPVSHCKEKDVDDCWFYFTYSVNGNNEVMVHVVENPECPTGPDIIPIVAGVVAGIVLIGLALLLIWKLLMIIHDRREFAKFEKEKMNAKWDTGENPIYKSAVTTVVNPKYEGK
Chain of Integrin alpha-5/beta-1 (P08648 42-894 limits assumed): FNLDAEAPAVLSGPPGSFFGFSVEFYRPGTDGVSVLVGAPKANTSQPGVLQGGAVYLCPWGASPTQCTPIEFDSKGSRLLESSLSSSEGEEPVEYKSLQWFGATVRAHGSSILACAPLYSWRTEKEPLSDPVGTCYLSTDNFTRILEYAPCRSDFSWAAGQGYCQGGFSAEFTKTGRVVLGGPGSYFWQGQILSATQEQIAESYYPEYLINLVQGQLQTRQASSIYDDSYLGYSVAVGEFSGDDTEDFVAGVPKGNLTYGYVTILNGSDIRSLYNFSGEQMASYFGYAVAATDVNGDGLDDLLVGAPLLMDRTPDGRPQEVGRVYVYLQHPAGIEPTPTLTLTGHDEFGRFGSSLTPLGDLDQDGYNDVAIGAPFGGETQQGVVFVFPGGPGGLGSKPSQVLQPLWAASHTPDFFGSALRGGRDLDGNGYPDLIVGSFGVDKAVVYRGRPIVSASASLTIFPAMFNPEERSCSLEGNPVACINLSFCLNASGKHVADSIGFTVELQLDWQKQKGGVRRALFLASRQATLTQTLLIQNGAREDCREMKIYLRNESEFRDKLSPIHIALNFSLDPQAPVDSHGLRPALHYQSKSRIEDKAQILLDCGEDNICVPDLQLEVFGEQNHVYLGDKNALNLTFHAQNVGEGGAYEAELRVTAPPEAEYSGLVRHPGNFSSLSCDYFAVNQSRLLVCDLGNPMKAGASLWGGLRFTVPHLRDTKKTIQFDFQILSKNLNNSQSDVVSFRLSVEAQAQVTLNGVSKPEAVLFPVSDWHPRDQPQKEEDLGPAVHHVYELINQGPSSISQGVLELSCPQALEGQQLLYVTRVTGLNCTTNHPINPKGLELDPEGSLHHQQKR
Chain of Integrin alpha-5/beta-1 (P08648 895-1049 limits assumed): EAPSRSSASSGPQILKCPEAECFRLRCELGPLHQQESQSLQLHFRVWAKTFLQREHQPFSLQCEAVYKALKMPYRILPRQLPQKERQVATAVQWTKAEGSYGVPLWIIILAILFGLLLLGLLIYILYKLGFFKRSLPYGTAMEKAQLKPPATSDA

Chain of Integrin alpha-V/beta-1 (P05556 21-798 limits assumed): as the sequence (P05556 21-798 limits assumed) above
Chain of Integrin alpha-V/beta-1 (P06756 31-889 limits assumed): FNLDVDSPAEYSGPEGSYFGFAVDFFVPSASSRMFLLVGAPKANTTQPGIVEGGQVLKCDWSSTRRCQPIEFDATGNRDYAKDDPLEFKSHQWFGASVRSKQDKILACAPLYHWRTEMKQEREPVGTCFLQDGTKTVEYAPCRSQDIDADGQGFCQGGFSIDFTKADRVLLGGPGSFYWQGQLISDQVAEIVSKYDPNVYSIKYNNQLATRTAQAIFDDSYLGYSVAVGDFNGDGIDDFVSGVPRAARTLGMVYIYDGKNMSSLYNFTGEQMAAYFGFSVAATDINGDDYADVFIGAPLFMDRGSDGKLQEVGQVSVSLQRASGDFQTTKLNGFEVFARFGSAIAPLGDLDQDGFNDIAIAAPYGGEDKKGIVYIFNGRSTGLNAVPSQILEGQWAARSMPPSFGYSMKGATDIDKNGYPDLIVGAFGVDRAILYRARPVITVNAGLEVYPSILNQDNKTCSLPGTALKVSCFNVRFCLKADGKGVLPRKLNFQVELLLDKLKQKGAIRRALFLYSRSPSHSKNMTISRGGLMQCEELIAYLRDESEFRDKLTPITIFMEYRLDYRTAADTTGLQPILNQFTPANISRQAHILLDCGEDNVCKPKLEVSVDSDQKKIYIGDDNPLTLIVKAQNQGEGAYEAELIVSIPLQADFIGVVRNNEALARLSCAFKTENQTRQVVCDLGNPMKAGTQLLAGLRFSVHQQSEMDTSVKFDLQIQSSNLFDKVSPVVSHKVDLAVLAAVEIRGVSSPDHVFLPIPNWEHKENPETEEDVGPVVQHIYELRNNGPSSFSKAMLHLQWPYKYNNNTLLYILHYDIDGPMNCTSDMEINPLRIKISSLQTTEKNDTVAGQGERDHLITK
Chain of Integrin alpha-V/beta-1 (P06756 891-1048 limits assumed): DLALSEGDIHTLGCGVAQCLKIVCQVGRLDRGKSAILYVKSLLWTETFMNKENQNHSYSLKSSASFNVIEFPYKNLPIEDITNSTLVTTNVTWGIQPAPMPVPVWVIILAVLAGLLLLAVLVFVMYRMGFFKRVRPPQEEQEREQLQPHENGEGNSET
Chain of Integrin alpha-L/beta-2 (LFA-1) (P20701 whole entry): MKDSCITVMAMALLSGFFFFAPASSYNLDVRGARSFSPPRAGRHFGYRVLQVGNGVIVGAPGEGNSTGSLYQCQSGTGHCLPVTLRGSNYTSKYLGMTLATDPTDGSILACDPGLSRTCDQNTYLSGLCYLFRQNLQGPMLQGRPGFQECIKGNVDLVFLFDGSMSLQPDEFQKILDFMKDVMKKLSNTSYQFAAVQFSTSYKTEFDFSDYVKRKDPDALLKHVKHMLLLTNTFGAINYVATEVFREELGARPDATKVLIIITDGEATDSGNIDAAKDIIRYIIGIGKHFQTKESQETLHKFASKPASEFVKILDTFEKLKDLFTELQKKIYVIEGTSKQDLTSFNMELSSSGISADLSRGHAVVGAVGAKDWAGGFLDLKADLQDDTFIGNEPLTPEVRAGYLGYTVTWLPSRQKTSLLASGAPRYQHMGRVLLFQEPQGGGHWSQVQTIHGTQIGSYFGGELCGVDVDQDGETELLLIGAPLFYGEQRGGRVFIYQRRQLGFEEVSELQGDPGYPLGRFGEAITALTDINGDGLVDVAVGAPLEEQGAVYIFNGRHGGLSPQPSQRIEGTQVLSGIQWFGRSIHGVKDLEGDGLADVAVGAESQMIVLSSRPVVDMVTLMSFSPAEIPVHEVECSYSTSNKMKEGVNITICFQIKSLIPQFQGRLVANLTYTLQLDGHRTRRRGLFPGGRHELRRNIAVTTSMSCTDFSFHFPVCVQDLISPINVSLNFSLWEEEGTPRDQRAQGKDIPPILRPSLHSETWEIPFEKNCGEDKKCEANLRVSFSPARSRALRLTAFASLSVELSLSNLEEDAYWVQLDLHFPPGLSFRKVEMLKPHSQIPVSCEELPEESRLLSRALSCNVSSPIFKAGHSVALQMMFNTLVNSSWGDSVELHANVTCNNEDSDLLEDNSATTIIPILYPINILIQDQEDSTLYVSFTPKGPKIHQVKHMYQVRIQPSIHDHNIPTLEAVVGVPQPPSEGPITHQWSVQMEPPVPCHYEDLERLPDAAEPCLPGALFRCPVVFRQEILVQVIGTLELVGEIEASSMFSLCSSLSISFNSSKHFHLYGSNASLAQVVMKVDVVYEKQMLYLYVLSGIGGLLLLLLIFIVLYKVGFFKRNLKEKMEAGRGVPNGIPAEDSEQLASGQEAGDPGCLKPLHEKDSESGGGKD
Chain of Integrin alpha-L/beta-2 (LFA-1) (P05107 whole entry): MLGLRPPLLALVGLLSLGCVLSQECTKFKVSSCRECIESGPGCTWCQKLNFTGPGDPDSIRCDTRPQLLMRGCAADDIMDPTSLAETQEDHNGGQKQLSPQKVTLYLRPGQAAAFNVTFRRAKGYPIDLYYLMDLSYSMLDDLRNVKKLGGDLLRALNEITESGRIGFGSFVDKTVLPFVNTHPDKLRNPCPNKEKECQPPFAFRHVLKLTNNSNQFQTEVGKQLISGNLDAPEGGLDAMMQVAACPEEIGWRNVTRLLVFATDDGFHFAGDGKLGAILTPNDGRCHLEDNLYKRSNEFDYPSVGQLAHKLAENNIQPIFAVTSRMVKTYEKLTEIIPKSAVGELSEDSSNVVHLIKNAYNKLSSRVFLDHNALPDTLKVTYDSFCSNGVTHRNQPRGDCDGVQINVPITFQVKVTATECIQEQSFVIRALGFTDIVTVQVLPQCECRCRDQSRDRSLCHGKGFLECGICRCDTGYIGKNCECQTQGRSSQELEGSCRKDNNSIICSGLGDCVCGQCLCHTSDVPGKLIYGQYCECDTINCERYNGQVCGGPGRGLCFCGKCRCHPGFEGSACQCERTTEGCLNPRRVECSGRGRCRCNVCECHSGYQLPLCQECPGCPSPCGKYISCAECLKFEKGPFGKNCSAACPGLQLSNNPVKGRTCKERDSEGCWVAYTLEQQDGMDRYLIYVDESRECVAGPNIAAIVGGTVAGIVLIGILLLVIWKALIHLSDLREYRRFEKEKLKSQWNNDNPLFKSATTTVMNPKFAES

CCN(CC)c1ncc(N(C(C)C)S(=O)(=O)c2ccc(F)cc2)c(N[C@@H](Cc2ccc(OC(=O)N(C)C)cc2)C(=O)O)n1
IC50 [1]: 5 nM

CCN(CC)c1ncc(N(CC)S(=O)(=O)c2ccc(Cl)cc2)c(N[C@@H](Cc2ccc(OC(=O)N(C)C)cc2)C(=O)O)n1
bioavailability [2]: 33%
concentration at 12 h [3]: 12 ng/mL
AUC [4]: 5100 ng·h/mL
AUC [5]: 17000 ng·h/mL
IC50 [1]: 7 nM

CCN(CC)c1ncc(N(C)S(=O)(=O)c2ccc(Cl)cc2)c(N[C@@H](Cc2ccc(OC(=O)N3CCCC3)cc2)C(=O)O)n1
bioavailability [2]: 33%
concentration at 12 h [3]: 330 ng/mL
AUC [4]: 51000 ng·h/mL
AUC [5]: 153000 ng·h/mL
IC50 [1]: 19 nM

Cc1ccc(S(=O)(=O)N(C)c2cncnc2N[C@@H](Cc2ccc(OC(=O)N(C)C)cc2)C(=O)O)cc1
IC50 [1]: 2 nM

C#CCN(c1cnc(N(CC)CC)nc1N[C@@H](Cc1ccc(OC(=O)N2CCCC2)cc1)C(=O)O)S(=O)(=O)c1ccc(F)cc1F
bioavailability [2]: 33%
concentration at 12 h [3]: 120 ng/mL
AUC [4]: 42000 ng·h/mL
AUC [5]: 126000 ng·h/mL
IC50 [1]: 13 nM

CCN(CC)c1ncc(N(CC)S(=O)(=O)c2ccc(F)cc2)c(N[C@@H](Cc2ccc(OC(=O)N3CCC3)cc2)C(=O)O)n1
bioavailability [2]: 16%
concentration at 12 h [3]: 10 ng/mL
AUC [4]: 6000 ng·h/mL
AUC [5]: 34000 ng·h/mL
IC50 [1]: 2 nM

CCN(CC)c1ncc(N(CC)S(=O)(=O)c2ccc(F)cc2)c(N[C@@H](Cc2ccc(OC(=O)N3CCCC3)cc2)C(=O)O)n1
bioavailability [2]: 46%
concentration at 12 h [3]: 180 ng/mL
AUC [4]: 51000 ng·h/mL
AUC [5]: 111000 ng·h/mL
IC50 [1]: 1 nM

C#CCN(c1cnc(N(CC)CC)nc1N[C@@H](Cc1ccc(OC(=O)N2CCCC2)cc1)C(=O)O)S(=O)(=O)c1ccc(F)cc1
inhibition in vivo at 1 mg/kg (Mus musculus [6]): 0%
inhibition in vivo at 1 mg/kg (Mus musculus [7]): 0%
IC50 (Integrin alpha-V/beta-1): 500 nM
Activity (Rattus norvegicus [8]): Active
Activity (Rattus norvegicus [9]): Active
Activity (Rattus norvegicus [10]): Active
Activity (Rattus norvegicus [11]): Active
Activity (Cavia porcellus): Active
inhibition in vivo at 3 mg/kg (Rattus norvegicus [12]): 15%
Activity (Rattus norvegicus [13]): Active
Activity (Rattus norvegicus [14]): Active
Activity (Rattus norvegicus [15]): Active
Activity (Rattus norvegicus [16]): Active
inhibition in vivo at 3 mg/kg (Mus musculus [17]): 41%
inhibition in vivo at 3 mg/kg (Mus musculus [18]): 74%
IC50 [19]: 36 nM
IC50 [20]: 1900 nM
IC50 [21]: 4600 nM
IC50 [22]: 9 nM
bioavailability [2]: 56%
concentration at 12 h [3]: 1310 ng/mL
AUC [4]: 88000 ng·h/mL
AUC [5]: 156000 ng·h/mL
IC50 [1]: 8 nM
IC50 [23]: > 30000 nM
IC50 (Integrin alpha-5/beta-1): > 30000 nM

CCN(CC)c1ncc(N(CC)S(=O)(=O)c2ccc(F)cc2)c(N[C@@H](Cc2ccc(OC(=O)N(C)C)cc2)C(=O)O)n1
bioavailability [2]: 44%
concentration at 12 h [3]: 60 ng/mL
AUC [4]: 14000 ng·h/mL
AUC [5]: 32000 ng·h/mL
IC50 [1]: 1 nM

CCN(CC)c1ncc(N(C)S(=O)(=O)c2ccc(C)cc2)c(N[C@@H](Cc2ccc(OC(=O)N3CCCC3)cc2)C(=O)O)n1
bioavailability [2]: 43%
concentration at 12 h [3]: 450 ng/mL
AUC [4]: 74000 ng·h/mL
AUC [5]: 173000 ng·h/mL
IC50 [1]: 6 nM
